Jurkat NFkB inh – inhibitors of the PMA/ionomycin-induced NF-kB reporter in Jurkat cells | 330,000 tested, 0.53% active | PMA/ionomycin-induced NF-kB luciferase reporter, luminescence | inhibition, % at 4 µM; in the data active = inhibition above about 50%
697 NFkB inh – inhibitors of the PMA/ionomycin-induced NF-kB reporter in 697 B cells; 697 B-cell NF-kB luciferase reporter, 16 h; inhibition, % at 4 µM; 330,000 tested, 0.33% active; AID 435022; in the data active = inhibition above about 35%
GASC-1 inh – blocks human GASC-1 demethylase activity | inhibition, % at 2.35 µM | GST-JMJD2C(1-420) H3K9me3 demethylation, DELFIA europium | 330,000 tested, 0.069% active;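 active = more than half of a compound's replicate wells show inhibition beyond 50%, single wells judged on their own value; inconclusive = some, but no more than half, of replicates pass 50% inhibition; inactive = no replicate passes 50% inhibition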;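 also: signal counts dimethyl H3K9 product captured on neutravidin plate; 0% = median of DMSO wells and 100% = 0.3 times that DMSO median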
Target sequence (Q9H3R0 1-420 limits assumed): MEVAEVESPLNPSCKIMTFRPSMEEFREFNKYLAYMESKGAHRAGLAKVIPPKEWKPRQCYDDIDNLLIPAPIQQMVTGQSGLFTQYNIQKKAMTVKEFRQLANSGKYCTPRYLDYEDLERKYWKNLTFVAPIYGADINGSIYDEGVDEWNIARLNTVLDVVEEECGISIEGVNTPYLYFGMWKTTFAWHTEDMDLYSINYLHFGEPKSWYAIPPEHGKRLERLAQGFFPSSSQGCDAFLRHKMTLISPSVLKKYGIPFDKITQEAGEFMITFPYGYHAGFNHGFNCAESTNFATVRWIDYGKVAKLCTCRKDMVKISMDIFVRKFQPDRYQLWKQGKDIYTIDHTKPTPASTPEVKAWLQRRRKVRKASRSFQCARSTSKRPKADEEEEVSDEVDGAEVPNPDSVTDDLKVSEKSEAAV
GalR3 antag – human GalR3 antagonism; HEK293 GalR3-CNG cAMP membrane potential fluorescence; galR3 body fused to GalR1 C-terminus; inhibition, % at 3 µM; 360,000 tested, 0.44% active; AID 651719;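 active = inhibition above the screen-wide average plus 3 SD, cut at about 13% in these data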;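 also: forskolin and galanin both at EC90 stimulate the cells; cAMP rise reported by CNG channel membrane potential dye signal; 0% = forskolin plus galanin with DMSO and 100% = forskolin alone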
Target sequence (O60755 1-299 limits assumed): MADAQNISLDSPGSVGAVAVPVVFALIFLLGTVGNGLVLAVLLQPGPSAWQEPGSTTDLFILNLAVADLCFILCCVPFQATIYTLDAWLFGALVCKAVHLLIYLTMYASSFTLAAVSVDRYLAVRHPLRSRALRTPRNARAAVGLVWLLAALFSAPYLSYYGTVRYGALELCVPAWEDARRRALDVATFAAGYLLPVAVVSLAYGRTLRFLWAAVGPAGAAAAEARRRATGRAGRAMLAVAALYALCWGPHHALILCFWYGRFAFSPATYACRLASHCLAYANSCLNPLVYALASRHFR
NR2E3 ag-1 – agonists of human nuclear receptor NR2E3; Q9Y5X4; GST-NR2E3/biotin-RetCOR TR-FRET, 1536-well; inhibition of corepressor binding, % at 4.78 µM; 320,000 tested, 0.12% active; AID 2300;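 active = percent inhibition above the cutoff of mean plus 3 SD of all tested compounds, set per screening campaign, cut at about 20% in these data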;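 also: 0% = DMSO wells and 100% = biotin wells as full block of FRET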
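Material: NR2E3–RetCOR corepressor complex / Incubation: Compound–protein incubation for 5 h at 4 °C / Dosing: compound at 4.8 µM, single dose / Detection: time-resolved FRET / Benchmarks: high control biotin, low control 0.6% DMSO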
NR2E3 ag-2 – agonists of human NR2E3 nuclear receptor; inhibition of corepressor binding, % at 3.98 µM; Q9Y5X4; CHO-S Gal4-NCOR/VP16-NR2E3 two-hybrid, luciferase; AID 602229; 360,000 tested, 0.35% active;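 active = inhibition above the mean of all tested compounds plus 3 SD, cut at about 70% in these data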;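 also: 0% = DMSO with NR2E3 transfected cells and 100% = cells lacking NR2E3 construct; higher means lower luciferase signal from less NR2E3 corepressor binding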
697 NFkB conf – inhibitors of the PMA/ionomycin-induced NF-kB reporter in 697 B cells, retest; shares compounds with 697 NFkB inh; 697 B-cell NF-kB luciferase, 16 h; inhibition, % at 4 µM; 2,000 tested, 35% active; in the data active = inhibition mostly above about 28%, no sharp cut-off; inactive = mostly below about 22%
Starred values were filed as active, the others as inactive; i = inactive; ? = inconclusive; · = not tested or not shown. The list is not random: actives were taken first. Their share in the collection is about 1.5%.

SMILES | Jurkat NFkB inh | 697 NFkB inh | GASC-1 inh | GalR3 antag | NR2E3 ag-1 | NR2E3 ag-2 | 697 NFkB conf
Cc1ccc(C(=O)N2CCC(N3CCC(C(=O)N4CCOCC4)CC3)CC2)cc1C | 7.5 | 11.2 | -22.0 | -2.4 | -1.6 | 5.2 | ·
O=[N+]([O-])c1cc(F)c2cccnc2c1O | -4.1 | -3.5 | -0.2 | -10.9 | 3.0 | 28.8 | ·
Nc1ccccc1NC1CCCCC1 | · | · | · | -4.0 | · | -8.3 | ·
COc1ccc(-c2ccc([C@H]3[C@H]4C=CC[C@@H](C)[C@@H]4C(=O)N3Cc3ccccc3)c(F)c2)cc1OC | 10.1 | 6.7 | 1.7 | -7.6 | 1.5 | -61.8 | ·
Cn1c(-c2ncc(F)cc2F)cc2onc(-c3c(F)cccc3Cl)c2c1=O | -0.2 | -98.6 | 1.7 | -8.8 | · | -92.8 | ·
CCOC(=O)C1=C[C@@H](C2CCCC2)N(S(=O)(=O)c2ccc([N+](=O)[O-])cc2)[C@H]1c1ccccc1 | · | · | · | -8.5 | · | 45.4 | ·
COc1ccc(C(=O)c2ccc(Cl)cc2)c(OC)c1OC | · | · | · | -5.2 | · | -24.7 | ·
COC(=O)CCCCCc1ccc(C(C)=O)s1 | -10.0 | -13.2 | 4.4 | -5.3 | 4.7 | -17.3 | ·
COc1cc(/C=N/NC(=O)CC#N)ccc1Oc1nc(Cl)ncc1F | 11.6 | 5.9 | -4.4 | -9.7 | 4.6 | 5.8 | ·
O=C(Nc1ccc2[nH]c(=S)sc2c1)Nc1ccccc1F | -122.5 | -295.6 | -3.7 | -8.1 | -0.4 | -142.9 | -211.8
COc1ccc(NC(=O)C2CCN(c3cc(-c4ccccc4)nc4ncnn34)CC2)cc1OC | 24.3 | 40.1* | · | -5.6 | -3.7 | -10.1 | 8.2
COc1ccc2c(c1OC)C(=O)OC2Nc1ccccn1 (configuration not stated) | 22.6 | 35.5* | 1.4 | -0.1 | 2.1 | -13.3 | 5.8
COCCNc1nc(NCc2ccccc2)nc2ccsc12 | · | · | · | -9.0 | · | 38.2 | ·
CCOc1cc(C(=O)N2CCOCC2)ccc1OCc1ccccc1 | -5.4 | 16.2 | -19.3 | 2.5 | 0.4 | -5.3 | ·
COC(=O)C1=C(C)N(C)C(=NCc2cccc(C(F)(F)F)c2)NC1c1ccc(Cl)cc1 (configuration not stated) | · | · | · | -1.2 | · | · | ·
CC(=O)Nc1sc2c(c1C(c1ccc(F)cc1)N1CCOCC1)CCCC2 (configuration not stated) | -5.5 | 36.5* | 1.7 | -2.9 | -2.0 | -12.2 | -18.9
C/C(=N\Nc1ccc2nncn2n1)c1ccco1 | 2.7 | 7.0 | -3.0 | -5.3 | 2.0 | -15.8 | ·
COc1cc(C(=O)NCCCN2CCCC2=O)cc(Br)c1OCc1ccccc1 | 21.0 | 25.1 | 13.1 | -6.0 | -1.9 | 27.8 | ·
Fc1ccc(C(c2nnnn2Cc2ccco2)N2CCN(C3CCCCC3)CC2)cc1 (configuration not stated) | -2.3 | 35.6* | 51.5 | -6.2 | -2.5 | -11.7 | -0.3
Nc1ccccc1SCC(=O)Nc1nc(-c2ccccc2)cs1 | 23.1 | 46.7* | 1.6 | -9.7 | -2.2 | 8.2 | 40.3*
CC(C)(C)c1ccc(-c2noc(CCC(=O)N3CCOCC3)n2)cc1 | -62.6 | 51.7* | -22.2 | -0.4 | -6.0 | -20.6 | 36.7*
CN1CCc2c(sc3nc(NCCO)n(-c4cccc(Cl)c4)c(=O)c23)C1 | 27.2 | -1.8 | -0.4 | -8.7 | 3.5 | -31.7 | ·
Cc1nnc2c3ccccc3c(-c3ccccc3)nn12 | -7.2 | 43.4* | 0.9 | -13.1 | -1.4 | 0.3 | 32.2*
CN(CCO)c1ccc(-c2n[nH]c(=O)c3ccccc23)cc1[N+](=O)[O-] | -2.2 | 7.1 | 1.9 | -8.9 | · | -46.4 | ·
Cc1cc(Cl)ccc1C(=O)C1CCCN(C(=O)c2cnn(C(C)C)c2)C1 (configuration not stated) | 4.9 | 4.1 | -3.0 | -5.9 | -1.0 | -5.7 | ·
SMILES | Jurkat NFkB inh | 697 NFkB inh | GASC-1 inh | GalR3 antag | NR2E3 ag-1 | NR2E3 ag-2 | 697 NFkB conf
CN1CCC(N(C)C(=O)CCc2nc3ccccc3c(=O)[nH]2)CC1 | -8.1 | 3.0 | -1.6 | -7.2 | -3.0 | -9.0 | ·
N=c1c2c(n(Cc3ccc(Cl)cc3)c3c1CCC3)CCC2 | 34.1 | 105.2* | 8.6 | -6.3 | 0.7 | -21.8 | 24.7
CCc1c(C)nc(Nc2nc(C)c3cc(OC)ccc3n2)[nH]c1=O | -38.9 | -6.2 | 1.9 | 0.3 | -1.8 | -6.7 | ·
CC1CN(C(=O)c2cc(S(=O)(=O)N3CCN(c4ccccc4)CC3)ccc2Cl)CC(C)O1 (configuration not stated) | 13.7 | 2.7 | -8.6 | -4.3 | -1.5 | 9.9 | ·
CCOc1ccccc1N1CCN(C(=O)c2ccccc2SCC(=O)N2CCCC2)CC1 | -1.6 | 9.9 | 16.4 | 4.2 | -0.5 | -12.7 | ·
NC(=S)N=Nc1c(O)n(Cc2ccccc2)c2ccccc12 | 10.0 | 44.7* | 4.1 | 2.3 | 1.0 | -36.9 | 38.7*
N=c1c2c(n(Cc3cccc(Cl)c3)c3c1CCC3)CCCC2 | 40.6 | 43.5* | -8.1 | -0.1 | -2.7 | -9.8 | 38.0*
COc1ccc(-c2cc(C(=O)O)c3ccccc3n2)c(OC)c1 | 6.9 | 12.4 | 0.0 | 3.7 | 2.3 | -15.2 | ·
O=C1c2ccccc2C(=O)C1c1ccc2ccccc2n1 | -56.0 | -253.2 | 5.0 | -2.1 | -2.7 | -95.3 | -381.1
COc1ccc([C@H]2CC(=O)C=C(c3ccc(C(=O)O)cc3)C2)cc1OC | 2.8 | 24.5 | 1.2 | -2.1 | -1.5 | -28.5 | ·
Cc1ccccc1NC(=O)Cc1nc(COC(=O)c2cc([N+](=O)[O-])ccc2N)cs1 | 26.3 | -15.2 | 4.2 | -1.7 | 1.4 | 10.2 | ·
CC(CO)NS(=O)(=O)c1cc(Cl)ccc1F (configuration not stated) | · | · | · | -5.9 | · | -17.6 | ·
CCNS(=O)(=O)c1ccc2c3c(cccc13)C(=O)N2 | 5.3 | 37.9* | -5.6 | 1.5 | -3.3 | -16.7 | 19.2
NS(=O)(=O)c1cccc(NC(=O)COC(=O)CN2C(=O)C3CC=CCC3C2=O)c1 (configuration not stated) | -11.1 | 16.0 | -13.6 | 0.1 | -0.7 | -6.2 | ·
S=C(NCc1ccc(Cl)cc1)Nc1ccccc1 | 5.2 | -3.1 | 2.0 | -4.0 | 1.7 | -22.8 | ·
Cc1ccc(-c2nnc(-c3ccccc3Br)o2)cc1 | -129.0 | -276.8 | 1.0 | -5.5 | 3.1 | -150.0 | -281.2
CCOc1ccc(-c2nnc(-c3cccs3)o2)cc1 | -93.3 | -251.2 | ? | -2.6 | -0.9 | -164.9 | -212.4
Cc1noc(C)c1NC(=O)N(C)C[C@H]1Oc2c(NS(=O)(=O)c3cn(C)cn3)cccc2C(=O)N([C@H](C)CO)C[C@@H]1C | -10.3 | -9.3 | -0.8 | -3.2 | · | 8.8 | ·
Cc1ccc2c(c1)COc1c3ccc(C(=O)N[C@@H](C)CO)cc3nn1-2 | -120.5 | -289.7 | 2.5 | -3.7 | -3.3 | -83.5 | -270.9

Bioassay records: PubChem, several laboratories
